Data: ChEMBL document CHEMBL5247575 (J Med Chem, 2018)

Tests used:
Format in all cases: functional
Acinetobacter baumannii [1] = experiment: Synergistic antibacterial activity against Acinetobacter baumannii PR323 producing OXA-24/40 assessed as meropenem MIC at 4 ug/ml by broth microdilution method; conditions: dose 4 µg/ml
Escherichia coli [2] = experiment: Synergistic antibacterial activity against Escherichia coli DH10B transfected with pBR322-catI-KPC-2 assessed as cefepime MIC at 4 ug/ml by broth microdilution method; conditions: dose 4 µg/ml
In short: (§1)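 Broth microdilution per CLSI guidelines, using custom frozen panels. […] Each partner drug was also tested alone. MICs were run in triplicate and the modal value is reported.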

Escherichia coli [3] = experiment: Antibacterial activity against Escherichia coli DH10B transfected with pBC SK (-) KPC-3 by broth microdilution method
Klebsiella pneumoniae [4] = experiment: Synergistic antibacterial activity against Klebsiella pneumoniae CAV 1636 producing OXA-181 assessed as cefepime MIC at 4 ug/ml by broth microdilution method; conditions: dose 4 µg/ml
Escherichia coli [5] = experiment: Antibacterial activity against Escherichia coli DH10B transfected with pBC SK (-) OXA-48 by broth microdilution method
Klebsiella pneumoniae [6] = experiment: Synergistic antibacterial activity against Klebsiella pneumoniae NY BS producing OXA-232 assessed as meropenem MIC at 4 ug/ml by broth microdilution method; conditions: dose 4 µg/ml
Pseudomonas aeruginosa [7] = experiment: Synergistic antibacterial activity against Pseudomonas aeruginosa 715 assessed as cefepime MIC at 4 ug/ml by broth microdilution method; conditions: dose 4 µg/ml
Acinetobacter baumannii [8] = experiment: Synergistic antibacterial activity against Acinetobacter baumannii PR319 producing OXA-23/24/40 assessed as cefepime MIC at 4 ug/ml by broth microdilution method; conditions: dose 4 µg/ml
Acinetobacter baumannii [9] = experiment: Synergistic antibacterial activity against Acinetobacter baumannii PR408 producing OXA-24/40 assessed as meropenem MIC at 4 ug/ml by broth microdilution method; conditions: dose 4 µg/ml
Pseudomonas aeruginosa [10] = experiment: Synergistic antibacterial activity against Pseudomonas aeruginosa 795 assessed as meropenem MIC at 4 ug/ml by broth microdilution method; conditions: dose 4 µg/ml
Klebsiella pneumoniae [11] = experiment: Synergistic antibacterial activity against Klebsiella pneumoniae 11978 producing OXA-48 assessed as meropenem MIC at 4 ug/ml by broth microdilution method; conditions: dose 4 µg/ml; in short: as §1
Acinetobacter baumannii [12] = experiment: Synergistic antibacterial activity against ADC deleted Acinetobacter baumannii transfected with pWH1266 OXA-23 assessed as meropenem MIC at 4 ug/ml by broth microdilution method; conditions: dose 4 µg/ml
Klebsiella pneumoniae [13] = experiment: Synergistic antibacterial activity against Klebsiella pneumoniae jefferson 1775 producing OXA-48 assessed as cefepime MIC at 4 ug/ml by broth microdilution method; conditions: dose 4 µg/ml
Acinetobacter baumannii [14] = experiment: Synergistic antibacterial activity against Acinetobacter baumannii PR476 producing OXA-24/40 assessed as meropenem MIC at 4 ug/ml by broth microdilution method; conditions: dose 4 µg/ml
Klebsiella pneumoniae [15] = experiment: Synergistic antibacterial activity against Klebsiella pneumoniae 776/1742 producing KPC-2 assessed as meropenem MIC at 4 ug/ml by broth microdilution method; conditions: dose 4 µg/ml
Pseudomonas aeruginosa [16] = experiment: Antibacterial activity against Pseudomonas aeruginosa CL232 by broth microdilution method
Escherichia coli [17] = experiment: Synergistic antibacterial activity against Escherichia coli DH10B transfected with pBC SK (-) KPC-3 assessed as cefepime MIC at 4 ug/ml by broth microdilution method; conditions: dose 4 µg/ml
Klebsiella pneumoniae [18] = experiment: Synergistic antibacterial activity against Klebsiella pneumoniae jefferson 1773 producing OXA-181 assessed as cefepime MIC at 4 ug/ml by broth microdilution method; conditions: dose 4 µg/ml
Klebsiella pneumoniae [19] = experiment: Synergistic antibacterial activity against Klebsiella pneumoniae 440/1360 producing KPC-2 assessed as meropenem MIC at 4 ug/ml by broth microdilution method; conditions: dose 4 µg/ml; in short: as §1
Pseudomonas aeruginosa [20] = experiment: Synergistic antibacterial activity against Pseudomonas aeruginosa 776 assessed as cefepime MIC at 4 ug/ml by broth microdilution method; conditions: dose 4 µg/ml
Klebsiella pneumoniae [21] = experiment: Synergistic antibacterial activity against Klebsiella pneumoniae 729/1679 producing KPC-3 assessed as cefepime MIC at 8 ug/ml by broth microdilution method; conditions: dose 8 µg/ml; in short: as §1
Acinetobacter baumannii [22] = experiment: Synergistic antibacterial activity against ADC deleted Acinetobacter baumannii assessed as meropenem MIC at 8 ug/ml by broth microdilution method; conditions: dose 8 µg/ml
Klebsiella pneumoniae [23] = experiment: Synergistic antibacterial activity against Klebsiella pneumoniae jefferson 1775 producing OXA-48 assessed as cefepime MIC at 8 ug/ml by broth microdilution method; conditions: dose 8 µg/ml
Escherichia coli [24] = experiment: Synergistic antibacterial activity against Escherichia coli DH10B transfected with pBC SK (-) PDC-3 assessed as cefepime MIC at 8 ug/ml by broth microdilution method; conditions: dose 8 µg/ml; in short: as §1
Klebsiella pneumoniae [25] = experiment: Synergistic antibacterial activity against Klebsiella pneumoniae 11978 producing OXA-48 assessed as meropenem MIC at 8 ug/ml by broth microdilution method; conditions: dose 8 µg/ml; in short: as §1
Klebsiella pneumoniae [26] = experiment: Synergistic antibacterial activity against Klebsiella pneumoniae 1084/1957 producing KPC-3 assessed as meropenem MIC at 8 ug/ml by broth microdilution method; conditions: dose 8 µg/ml; in short: as §1
Acinetobacter baumannii [27] = experiment: Synergistic antibacterial activity against Acinetobacter baumannii PR319 producing OXA-23/24/40 assessed as meropenem MIC at 8 ug/ml by broth microdilution method; conditions: dose 8 µg/ml
Acinetobacter baumannii [28] = experiment: Synergistic antibacterial activity against Acinetobacter baumannii PR476 producing OXA-24/40 assessed as cefepime MIC at 8 ug/ml by broth microdilution method; conditions: dose 8 µg/ml
Acinetobacter baumannii [29] = experiment: Synergistic antibacterial activity against Acinetobacter baumannii PR359 producing OXA-23 assessed as meropenem MIC at 8 ug/ml by broth microdilution method; conditions: dose 8 µg/ml
In short: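 Broth microdilution per CLSI guidelines in frozen panels. Test compound held at fixed 8 mg/L while the partner β-lactam concentration was increased. Run in triplicate; modal MIC reported.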

Pseudomonas aeruginosa [30] = experiment: Synergistic antibacterial activity against Pseudomonas aeruginosa 795 assessed as cefepime MIC at 8 ug/ml by broth microdilution method; conditions: dose 8 µg/ml
Klebsiella pneumoniae [31] = experiment: Synergistic antibacterial activity against Klebsiella pneumoniae 972/1910 producing KPC-3 assessed as cefepime MIC at 8 ug/ml by broth microdilution method; conditions: dose 8 µg/ml
Acinetobacter baumannii [32] = experiment: Synergistic antibacterial activity against Acinetobacter baumannii PR440 producing OXA-23/24/40 assessed as cefepime MIC at 8 ug/ml by broth microdilution method; conditions: dose 8 µg/ml
Klebsiella pneumoniae [33] = experiment: Synergistic antibacterial activity against Klebsiella pneumoniae CAV 1636 producing OXA-181 assessed as meropenem MIC at 8 ug/ml by broth microdilution method; conditions: dose 8 µg/ml
Acinetobacter baumannii [34] = experiment: Synergistic antibacterial activity against ADC deleted Acinetobacter baumannii transfected with pWH1266 producing OXA-24/40 assessed as cefepime MIC at 8 ug/ml by broth microdilution method; conditions: dose 8 µg/ml
Klebsiella pneumoniae [35] = experiment: Synergistic antibacterial activity against Klebsiella pneumoniae 1354/2241 producing KPC-3 assessed as meropenem MIC at 8 ug/ml by broth microdilution method; conditions: dose 8 µg/ml; in short: as §1
Klebsiella pneumoniae [36] = experiment: Synergistic antibacterial activity against Klebsiella pneumoniae 776/1742 producing KPC-2 assessed as cefepime MIC at 8 ug/ml by broth microdilution method; conditions: dose 8 µg/ml
Acinetobacter baumannii [37] = experiment: Synergistic antibacterial activity against Acinetobacter baumannii PR323 producing OXA-24/40 assessed as meropenem MIC at 8 ug/ml by broth microdilution method; conditions: dose 8 µg/ml
Acinetobacter baumannii [38] = experiment: Synergistic antibacterial activity against Acinetobacter baumannii PR448 producing OXA-23 assessed as meropenem MIC at 8 ug/ml by broth microdilution method; conditions: dose 8 µg/ml
Klebsiella pneumoniae [39] = experiment: Synergistic antibacterial activity against Klebsiella pneumoniae 1108/1989 producing KPC-3 assessed as cefepime MIC at 8 ug/ml by broth microdilution method; conditions: dose 8 µg/ml; in short: as §1

Compound | MIC (Acinetobacter baumannii [1]) [µg/mL] | MIC (Escherichia coli [2]) [µg/mL] | MIC (Escherichia coli [3]) [µg/mL] | MIC (Klebsiella pneumoniae [4]) [µg/mL] | MIC (Escherichia coli [5]) [µg/mL] | MIC (Klebsiella pneumoniae [6]) [µg/mL] | MIC (Pseudomonas aeruginosa [7]) [µg/mL] | MIC (Acinetobacter baumannii [8]) [µg/mL] | MIC (Acinetobacter baumannii [9]) [µg/mL] | MIC (Pseudomonas aeruginosa [10]) [µg/mL] | MIC (Klebsiella pneumoniae [11]) [µg/mL] | MIC (Acinetobacter baumannii [12]) [µg/mL] | MIC (Klebsiella pneumoniae [13]) [µg/mL] | MIC (Acinetobacter baumannii [14]) [µg/mL] | MIC (Klebsiella pneumoniae [15]) [µg/mL] | MIC (Pseudomonas aeruginosa [16]) [µg/mL] | MIC (Escherichia coli [17]) [µg/mL] | MIC (Klebsiella pneumoniae [18]) [µg/mL] | MIC (Klebsiella pneumoniae [19]) [µg/mL] | MIC (Pseudomonas aeruginosa [20]) [µg/mL] | other results
NC(=O)[C@@H]1CC[C@@H]2CN1C(=O)N2OS(=O)(=O)[O-].[Na+] [AVIBACTAM SODIUM] | > 16 | ≤ 0.12 | > 16 | 0.5 | > 16 | 0.5 | 16 | > 16 | > 16 | 16 | 1 | > 16 | ≤ 0.12 | 0.25 | ≤ 0.12 | > 16 | ≤ 0.12 | 1 | ≤ 0.12 |  | 
O.O=C(NC1CCNCC1)[C@@H]1CC[C@@H]2CN1C(=O)N2OS(=O)(=O)O [RELEBACTAM] | > 16 | ≤ 0.12 | > 16 | 4 | > 16 | > 16 | 16 | > 16 | > 16 | 8 | > 16 | > 16 | 0.25 | 0.25 | 0.5 | > 16 | ≤ 0.12 | 4 | ≤ 0.12 | 16 | 
O=C(NNC(=O)[C@@H]1CC[C@@H]2CN1C(=O)N2OS(=O)(=O)O)[C@@H]1CCCNC1 [ZIDEBACTAM] | > 16 | ≤ 0.12 |  | ≤ 0.12 |  | ≤ 0.12 |  | > 16 | > 16 | 16 | ≤ 0.12 | > 16 | ≤ 0.12 | 0.25 | ≤ 0.12 |  | ≤ 0.12 | ≤ 0.12 | ≤ 0.12 | 16 | MIC (Klebsiella pneumoniae [21]): ≤ 0.12 µg/mL; MIC (Acinetobacter baumannii [22]): ≤ 0.12 µg/mL; MIC (Klebsiella pneumoniae [23]): ≤ 0.12 µg/mL; MIC (Escherichia coli [24]): ≤ 0.12 µg/mL; MIC (Klebsiella pneumoniae [25]): ≤ 0.12 µg/mL; MIC (Klebsiella pneumoniae [26]): ≤ 0.12 µg/mL; MIC (Acinetobacter baumannii [27]): > 16 µg/mL; MIC (Acinetobacter baumannii [28]): 2 µg/mL; MIC (Acinetobacter baumannii [29]): > 16 µg/mL; MIC (Pseudomonas aeruginosa [30]): 16 µg/mL; MIC (Klebsiella pneumoniae [31]): ≤ 0.12 µg/mL; MIC (Acinetobacter baumannii [32]): > 16 µg/mL; MIC (Klebsiella pneumoniae [33]): ≤ 0.12 µg/mL; MIC (Acinetobacter baumannii [34]): 16 µg/mL; MIC (Klebsiella pneumoniae [35]): ≤ 0.12 µg/mL; MIC (Klebsiella pneumoniae [36]): ≤ 0.12 µg/mL; MIC (Acinetobacter baumannii [37]): > 16 µg/mL; MIC (Acinetobacter baumannii [38]): > 16 µg/mL; MIC (Klebsiella pneumoniae [39]): ≤ 0.12 µg/mL
